# Screens from PubChem BioAssay.
# This is a sample that favours compounds with a hit; in the whole collection about 1.5% have one here.
# T cell modulator: modulators of CD8 T cell-vesicle binding, primary screen, mouse 2C CD8+ T cells, flow cytometry. 2C CD8+ T cell-vesicle binding; hits give low values. response (vesicle binding), % at 7 µM. hit rate 0.068% among 330,000. AID 2052, 2009;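 active means response, share of CD8 T cells binding vesicles, and their 90th percentile fluorescence all below set limits, cut at about 80% in these data, passing the limit was not always enough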;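 further: values below 100% mean blocked vesicle binding to the CD8+ T cells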
#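 Assay system – 2C mouse CD8+ T cells · Also added – QL9-loaded Drosophila micro-vesicles · Timing – Cell–vesicle co-incubation 1.5 h at 37 °C, staining 20 min on ice · Signal – flow cytometry of vesicle-bound cells · Measure – percent CD8+ FL2 mean versus row control · Controls – Peptide-free naked vesicles (low) and QL9 vesicles with 0.7% DMSO vehicle (high)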
# LANA-H2A inh: blockers of LANA interaction with H2A/H2B – biochemical, FP readout, HTS, primary screen; hit rate 0.6% among 320,000; Protein LANA1 (Human herpesvirus 8 type P (isolate GK18)), Q9QR71; inhibition, % (no concentration beside the values); cell-free LANA-H2A/H2B peptide, fluorescence polarization; in the data active means inhibition mostly above about 10%, no sharp cut-off; inactive means mostly below about 6.7%
# Target sequence (Q9QR71 whole entry, looked up): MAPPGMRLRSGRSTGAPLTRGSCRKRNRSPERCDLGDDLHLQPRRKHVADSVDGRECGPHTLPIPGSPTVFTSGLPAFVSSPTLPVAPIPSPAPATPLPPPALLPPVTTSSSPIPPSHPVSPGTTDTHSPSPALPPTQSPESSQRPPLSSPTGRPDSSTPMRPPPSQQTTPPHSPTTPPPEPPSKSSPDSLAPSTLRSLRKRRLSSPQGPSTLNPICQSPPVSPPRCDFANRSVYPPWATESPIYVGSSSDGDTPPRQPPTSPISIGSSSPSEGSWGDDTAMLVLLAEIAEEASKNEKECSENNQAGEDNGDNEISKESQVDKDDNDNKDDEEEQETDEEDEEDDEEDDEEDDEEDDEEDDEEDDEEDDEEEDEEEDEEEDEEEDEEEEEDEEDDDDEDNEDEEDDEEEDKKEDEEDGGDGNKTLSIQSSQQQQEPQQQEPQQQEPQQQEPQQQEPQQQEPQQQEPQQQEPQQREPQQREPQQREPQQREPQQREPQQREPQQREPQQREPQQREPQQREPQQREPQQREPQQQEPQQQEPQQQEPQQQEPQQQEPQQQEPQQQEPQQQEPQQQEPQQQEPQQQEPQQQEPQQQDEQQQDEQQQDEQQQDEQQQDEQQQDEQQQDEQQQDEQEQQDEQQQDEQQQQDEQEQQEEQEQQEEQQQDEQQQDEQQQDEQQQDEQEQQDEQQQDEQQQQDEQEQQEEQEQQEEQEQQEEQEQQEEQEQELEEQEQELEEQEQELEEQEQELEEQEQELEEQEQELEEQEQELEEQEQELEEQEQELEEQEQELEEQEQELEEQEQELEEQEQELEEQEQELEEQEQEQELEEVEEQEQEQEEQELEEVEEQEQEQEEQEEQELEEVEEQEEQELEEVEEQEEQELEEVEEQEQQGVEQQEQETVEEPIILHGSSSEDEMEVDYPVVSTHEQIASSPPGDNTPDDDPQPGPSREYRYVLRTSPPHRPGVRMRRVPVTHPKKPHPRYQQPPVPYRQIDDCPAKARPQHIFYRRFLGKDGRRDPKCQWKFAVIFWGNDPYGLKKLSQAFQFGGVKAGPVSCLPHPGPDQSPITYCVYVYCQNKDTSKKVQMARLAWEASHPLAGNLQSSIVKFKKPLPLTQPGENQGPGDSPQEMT
# HDAC3 inh: HDAC3 deacetylase inhibitors, primary screen, biochemical, fluorescence, cell-free homogeneous. Histone deacetylase 3 (Homo sapiens), O15379. recombinant HDAC3, fluorogenic peptide/trypsin coupled. AID 2718, 2010. inhibition, % at 8.3 µM. hit rate 0.15% among 320,000; in the data active means inhibition above about 26%, passing the limit was not always enough; inconclusive means no clear call, values can overlap the other calls
# Arr AP2 block: inhibitors of beta-arrestin/AP2 binding, primary screen, biochemical, GPCR trafficking, flow cytometry. inhibition, % at 10 µM. FITC-arrestin peptide / GST-AP2 beads; AP2 beta2 appendage carries R879A mutation. AID 504490, 2011. hit rate 0.31% among 340,000. beta-arrestin 1 C-terminal peptide binding to AP2 beta2-adaptin appendage (human);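 active means inhibition above a set limit, near 3 SD of compounds lacking own fluorescence, cut at about 54% in these data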;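 further: plate controls were DMSO wells for no effect and 5 µM unlabelled arrestin peptide for full effect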
#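 system = GST-tagged AP2 beta2-adaptin appendage (R879A) on 4 µm glutathione beads | reagent = FITC-labelled arrestin peptide probe, 50 nM final | schedule = compound with beads 12 min RT, then probe 1 h RT | signal = HyperCyt-sampled flow cytometry, FL1 channel, ex 488/em 535 nm | read-out = percent response from loss of bead-bound FITC fluorescence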
# DSG3 Ab inh: inhibitors of pemphigus antibody binding to DSG3, primary screen, biochemical, bead-based, flow cytometry, scFv-GFP; binding (percent of control), % at 10 µM; DSG3-coupled beads, scFv-anti-DSG3-GFP binding; hits give low values; Desmoglein-3 (Homo sapiens), P32926; hit rate 0.48% among 310,000;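 active means binding more than 3 SD below its plate's average and above zero; inconclusive means below that plate limit but binding exactly zero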;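 further: hits lower antibody fragment binding to DSG3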
# The depositor's hits bear a star; i = inactive; ? = inconclusive; . = no result given; + = active, no number.
SMILES,T cell modulator,LANA-H2A inh,HDAC3 inh,Arr AP2 block,DSG3 Ab inh
CN1CCN(C(=O)CCN2C(=O)/C(=C/c3ccc(F)cc3)SC2=S)CC1,388.3,11.7*,0.1,-1.1,109.7
CN(C)C(=O)c1cc(C(=O)c2ccc(F)cc2F)c[nH]1,618.8,-3.4,2.3,11.4,104.3
CCOC(=O)c1sc(Nc2nc3ccc(OC)cc3s2)cc1C,460.6,-0.7,-1.1,1.4,106.0
CN(C(=O)COC(=O)CN1C(=O)c2cccc([N+](=O)[O-])c2C1=O)c1ccccc1,497.2,2.0,-4.9,6.8,77.2*
Cc1ccc(/C(N)=N/OC(=O)C(C)c2ccc([N+](=O)[O-])cc2)cc1 (stereo not drawn),247.2,16.5*,6.4,15.3,88.3
O=C(O)c1ccccc1C1=Nc2ccc(O)cc2Oc2cc(O)ccc21,374.1,16.9*,7.0,-6.3,99.6
S=c1[nH]nc(COc2ccccc2)n1/N=C/C=C/c1ccco1,323.5,2.2,6.6,0.0,81.0*
O=C(CN1C(=O)NC2(CCCC2)C1=O)OCc1cccc(Br)c1,393.5,4.2,3.3,-3.8,.
COc1ccccc1NS(=O)(=O)c1ccc2oc(SCC(C)=O)nc2c1,i,1.1,42.0*,7.6,99.0
Cc1cc(C)cc(NC(=S)N2CCN(c3ccccn3)CC2)c1,438.3,-1.8,-6.9,7.0,116.1
CCC(Oc1ccccc1)C(=O)OCC(=O)Nc1sccc1C(N)=O (stereo not drawn),245.1,.,.,19.7,.
O=C(Nc1ccc(COc2ccccc2)cc1)Nc1cccc(C(=O)O)c1,207.3,-0.8,-2.1,9.8,104.3
COCCN1C=C2C(=O)C(C)(OC(=O)CCc3ccccc3)C(=O)C=C2C=C1c1ccc(C#N)cc1 (stereo not drawn),415.9,101.0*,-11.0,16.1,105.0
Cc1c(C(=O)Nc2nc3ccccc3[nH]2)cccc1[N+](=O)[O-],313.5,1.2,1.6,-12.7,98.5
CC1CCCCN1CCNC(=O)CCc1nnc2n(Cc3ccccc3)c(=O)c3ccccc3n12 (stereo not drawn),150.4,0.2,0.6,-1.5,116.8
C[C@H]1CN([C@@H](C)CO)C(=O)c2cccc(NC(=O)Nc3ccc(C(F)(F)F)cc3)c2O[C@@H]1CN(C)S(=O)(=O)c1ccccc1,242.9,.,.,12.6,88.7
O=C(Nc1ccc2c(c1)OCCO2)c1ccccc1F,428.0,-3.7,0.9,-0.7,105.6
COC(=O)C1=NNC(C(=O)OC)C1c1ccccc1 (stereo not drawn),.,.,.,5.1,92.5
COCCNC(=O)C(=O)NNC(=O)COc1ccc(OC)cc1,175.7,19.6*,-0.1,4.3,85.1
CCCc1cc(=O)n2[nH]c(C)cc2n1,375.9,-1.7,-9.7,-1.4,82.8*
CCOc1cc(NC(=S)NCCCN2CCOCC2)c(OCC)cc1NC(=O)c1ccccc1,353.0,2.3,-5.9,4.1,98.3
CC(c1nnc(SCC(=O)c2c(N)n(C3CC3)c(=O)[nH]c2=O)n1-c1ccc(F)cc1)N(C)C (stereo not drawn),367.7,1.8,-1.7,6.5,102.1
Nc1cccc(C(=O)O)c1,500.0,6.8,-2.0,-5.3,105.6
O=C1C2C3C=CC(C3)C2C(=O)N1Nc1ccc([N+](=O)[O-])cc1[N+](=O)[O-] (stereo not drawn),151.1,16.0*,0.0,5.7,109.4
CCOC(=O)CNC(=O)CSc1nnc(CCc2nc3ccccc3[nH]2)n1C,79.7,0.6,0.3,35.8,117.5
SMILES,T cell modulator,LANA-H2A inh,HDAC3 inh,Arr AP2 block,DSG3 Ab inh
O=C(Cn1sc2ccccc2c1=O)Nc1ccc(Cl)cc1,.,.,.,.,71.7*
CCN(CCn1cccn1)Cc1nc(-c2ccc(OC)cc2)no1,106.2,+,-10.1,10.4,104.8
COc1cc(C(=O)N2CCN(S(=O)(=O)c3cccc(F)c3)CC2)ccc1OCC(=O)N1CCOCC1,571.3,.,.,-0.6,86.6*
CN(C)S(=O)(=O)n1cc(/C=C(\NC(=O)c2ccccc2F)C(=O)N2CCOCC2)c2ccccc21,351.0,0.7,2.0,6.9,17.8*
COc1cccc(C(=O)SC2=NCCS2)c1,454.9,-8.1,48.7*,-7.9,120.6
O=C(N/N=C1\CCCc2c1[nH]c1ccc(Cl)cc21)c1ccncc1,141.7,43.7*,-3.1,8.9,101.1
O=C(NCc1ccc(Cl)cc1)C(=O)Nc1nccs1,513.0,-0.3,-5.6,31.3,75.8*
Cc1ccccc1-c1cc(C(=O)NCc2cccc(C(F)(F)F)c2)n(CC2CC(c3cccnc3)=NO2)n1 (stereo not drawn),851.6,0.1,25.4*,26.2,106.0
O=C(Nc1ccc(N2CCCC2)cc1)c1ccc(Cl)cc1Cl,212.9,8.0,-0.6,5.3,103.0
Clc1ccc(-c2ccnc(-n3cccc3)n2)s1,112.3,29.6*,18.9,21.6,104.0
CCN(CC)C(=O)CN1C(=O)C2(OCC(C)(C)CO2)c2ccccc21,517.5,-4.3,0.8,-2.7,103.5
COC(=O)c1cc2n(n1)CCN(Cc1cccc(OC)c1)C2=O,453.1,20.1*,4.0,-10.8,87.1
C=C(C)C(=O)Nc1cccc(C2=NOC3(C2)C[C@@H](C(N)=O)N(C(=O)/C(C)=C/C)C3)c1 (stereo partly drawn),513.8,3.8,-4.5,9.2,89.1*
CC1(C)CNC(=O)CC(C)(C)N1,201.6,43.4*,-0.3,-0.3,101.8
O=C(COC(=O)Cn1cnc2ccccc21)Nc1ccc(F)c(F)c1,195.5,-1.6,2.1,-4.5,92.4
CCN(CC)/C(Sc1ccccc1)=C(\C(Cl)=C(Cl)Cl)[N+](=O)[O-],207.5,69.6*,4.6,6.1,85.7
CCCCN(C(=O)C1CC(=O)N(c2ccc(C)cc2)C1)c1c(N)n(CCC)c(=O)[nH]c1=O (stereo not drawn),.,.,.,-2.1,113.1
COc1cc(C(=O)N/N=C/c2coc3ccc(Cl)cc3c2=O)ccc1O,314.6,-4.5,96.2*,8.6,.
Cc1cc2nc3s/c(=C/c4ccc(-c5ccccc5C(=O)O)o4)c(=O)n3c2cc1C,376.7,0.8,-3.6,-11.6,343.4
O=Cc1ccc(O)cc1O,340.6,6.9,1.2,0.6,98.8
CCn1c(O)c(/C=C2\C=NN=C2c2ccc(C)cc2)sc1=S,289.4,2.3,-4.2,34.6,102.3
COc1ccc(N2CCN(C(=O)c3ccc(CNS(=O)(=O)c4cccc(OC)c4)cc3)CC2)cc1,254.0,4.3,2.7,-4.3,96.6
CCOC(=O)c1csc(NC(=O)CCS(=O)(=O)c2ccc(Cl)cc2)n1,.,.,.,.,103.0
COc1ccc(CC(=O)Nc2ccc(-c3cn4cccc(C)c4n3)cc2)cc1OC,245.4,-2.0,0.9,-0.2,104.9
